≈ marks a conversion by molar mass, not a printed value.
Legend:
Vero = experiment: Cytotoxicity against african green monkey Vero cells after 72 hrs by MTT assay; assay type: cell-based; settings: Chlorocebus sabaeus
Method in brief: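 Vero (CCL-81) cells in MEM with 10% FBS, penicillin-streptomycin and Glutamax, seeded at 3.0×10⁴ per well and left to adhere overnight. Compounds added from DMSO at final 100–0.16 μM, triplicate, for 72 h at 37 °C, 4.5% CO2. Then MTT 1.0 mg/mL in phenol-red-free RPMI for 3 h, formazan dissolved in isopropanol, A570 minus A690. Viability taken relative to DMSO control; EC50 from dose-response curves.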

[1] = system: Mycobacterium tuberculosis; experiment: Antitubercular activity against Mycobacterium tuberculosis H37Rv in Middlebrook 7H9 broth with butyrate after 7 to 14 days by broth microdilution method; assay type: functional
[2] = system: Mycobacterium tuberculosis; experiment: Antitubercular activity against Mycobacterium tuberculosis H37Rv in Middlebrook 7H9 broth with glucose after 7 to 14 days by broth microdilution method; assay type: functional
Method in brief: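 Broth microdilution of H37Rv in 7H9 with 0.8 g/L NaCl, 5 g/L BSA fraction V, 4 g/L glucose and 0.05% Tyloxapol. Run in quadruplicate from DMSO stocks with DMSO controls; isoniazid positive control.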

[3] = Therapeutic index, ratio of EC50 for african green monkey Vero cells to MIC for Mycobacterium tuberculosis H37Rv; assay type: cell-based; settings: read-out: TI
[4] = system: Mycobacterium tuberculosis; experiment: Antitubercular activity against Mycobacterium tuberculosis H37Rv in GAST media with glycerol and alanine after 7 to 14 days by broth microdilution method; assay type: functional

SMILES | EC50 (Vero) | MIC99 [1] | MIC99 [2] | selectivity ratio [3] | MIC99 [4]
CC(=O)c1ccc(C(=O)Nc2nc(-c3ccccn3)cs2)cc1 | 10.5 µM | 0.19 µM (≈ 0.0614 µg/mL) | 0.39 µM (≈ 0.126 µg/mL) | – | –
O=C(Nc1nc(-c2ccccn2)cs1)c1cc(F)ccc1F | 3.3 µM | 0.19 µM (≈ 0.0603 µg/mL) | 0.39 µM (≈ 0.124 µg/mL) | 8 | 0.098 µM (≈ 0.0311 µg/mL)
O=C(Nc1nc(-c2ccccn2)cs1)c1ccc(Cl)cc1 | – | 0.78 µM (≈ 0.246 µg/mL) | 1.6 µM (≈ 0.505 µg/mL) | – | 0.39 µM (≈ 0.123 µg/mL)
COc1ccc(Nc2nc(-c3ccccn3)cs2)c(OC)c1 | – | 6.3 µM (≈ 1.97 µg/mL) | 6.3 µM (≈ 1.97 µg/mL) | – | > 12.5 µM
O=C(Nc1nc(-c2ccccn2)cs1)c1ccco1 | – | 6.3 µM (≈ 1.71 µg/mL) | 3.1 µM (≈ 0.841 µg/mL) | – | 1.6 µM (≈ 0.434 µg/mL)
O=C(Nc1ccccc1)c1nc(-c2ccccn2)cs1 | – | – | > 25 µM | – | > 25 µM
Cc1ccccc1Nc1nc(-c2ccccn2)cs1 | – | 12.5 µM (≈ 3.34 µg/mL) | 12.5 µM (≈ 3.34 µg/mL) | – | 3.1 µM (≈ 0.829 µg/mL)
Cc1ccc(C(=O)Nc2nc(-c3ccccn3)cs2)cc1 | 10.5 µM | 0.19 µM (≈ 0.0561 µg/mL) | 0.39 µM (≈ 0.115 µg/mL) | 27 | 0.098 µM (≈ 0.0289 µg/mL)
O=C(Nc1nc(-c2ccccn2)cs1)c1ccsc1 | – | 3.1 µM (≈ 0.891 µg/mL) | 1.6 µM (≈ 0.46 µg/mL) | – | 0.78 µM (≈ 0.224 µg/mL)
COc1ccccc1C(=O)Nc1nc(-c2ccccn2)cs1 | 43.5 µM | 3.1 µM (≈ 0.965 µg/mL) | 6.3 µM (≈ 1.96 µg/mL) | 7 | 1.6 µM (≈ 0.498 µg/mL)
Cc1cccc(C)c1Nc1nc(-c2ccccn2)cs1 | – | 12.5 µM (≈ 3.52 µg/mL) | 12.5 µM (≈ 3.52 µg/mL) | – | 3.1 µM (≈ 0.872 µg/mL)
Cc1cccc(Nc2nc(-c3ccccn3)cs2)n1 | – | 3.1 µM (≈ 0.832 µg/mL) | 6.3 µM (≈ 1.69 µg/mL) | – | 0.78 µM (≈ 0.209 µg/mL)
O=C(Nc1nc(-c2ccccn2)cs1)c1ccccc1[N+](=O)[O-] | – | – | 1.6 µM (≈ 0.522 µg/mL) | – | 0.78 µM (≈ 0.255 µg/mL)
O=C(Nc1nc(-c2ccccn2)cs1)c1c(F)cccc1F | 3.2 µM | 0.78 µM (≈ 0.248 µg/mL) | 0.78 µM (≈ 0.248 µg/mL) | 4 | 0.19 µM (≈ 0.0603 µg/mL)
O=C(Nc1nc(-c2ccccn2)cs1)c1ccc(F)cc1F | 7.3 µM | – | 0.39 µM (≈ 0.124 µg/mL) | 9 | 0.19 µM (≈ 0.0603 µg/mL)
COc1ccc(OC)c(Nc2nc(-c3ccccn3)cs2)c1 | – | > 50 µM | > 50 µM | – | > 12.5 µM
FC(F)(F)c1cccc(Nc2nc(-c3ccccn3)cs2)c1 | – | 25 µM (≈ 8.03 µg/mL) | 25 µM (≈ 8.03 µg/mL) | – | > 12.5 µM
O=C(Nc1nc(-c2ccccn2)cs1)C1CCCCC1 | – | 3.1 µM (≈ 0.891 µg/mL) | 6.3 µM (≈ 1.81 µg/mL) | – | 1.6 µM (≈ 0.46 µg/mL)

SMILES | EC50 (Vero) | MIC99 [1] | MIC99 [2] | selectivity ratio [3] | MIC99 [4]
O=C(Nc1nc(-c2ccccn2)cs1)c1cc(F)cc(F)c1 | 1.5 µM | 0.098 µM (≈ 0.0311 µg/mL) | 0.19 µM (≈ 0.0603 µg/mL) | 8 | 0.049 µM (≈ 0.0155 µg/mL)
O=C(Nc1nnc(-c2ccccn2)s1)c1ccccc1F | – | – | > 6.25 µM | – | > 6.25 µM
O=C(Nc1nc(-c2ccccn2)cs1)C1CC1 | – | 12.5 µM (≈ 3.07 µg/mL) | 12 µM (≈ 2.94 µg/mL) | – | 6.3 µM (≈ 1.55 µg/mL)
O=C(Nc1nc(-c2ccccn2)cs1)c1cccnc1 | – | 3.1 µM (≈ 0.875 µg/mL) | 6.3 µM (≈ 1.78 µg/mL) | – | > 12.5 µM
Cc1ccccc1C(=O)Nc1nc(-c2ccccn2)cs1 | 6.3 µM | 0.19 µM (≈ 0.0561 µg/mL) | 0.39 µM (≈ 0.115 µg/mL) | 16 | –
CC(=O)c1ccccc1C(=O)Nc1nc(-c2ccccn2)cs1 | 86.7 µM | 12.5 µM (≈ 4.04 µg/mL) | 12.5 µM (≈ 4.04 µg/mL) | 7 | 3.13 µM (≈ 1.01 µg/mL)
O=C(Nc1nc(-c2ccccn2)cs1)c1cccc([N+](=O)[O-])c1 | – | – | 1.6 µM (≈ 0.522 µg/mL) | – | 0.78 µM (≈ 0.255 µg/mL)
O=C(Nc1nc(-c2ccccn2)cs1)c1cccnc1Cl | 1.9 µM | – | 0.39 µM (≈ 0.124 µg/mL) | 2 | 0.19 µM (≈ 0.0602 µg/mL)
O=C(Nc1nc(-c2ccccn2)cs1)c1ccccc1Br | 3.5 µM | – | 0.39 µM (≈ 0.14 µg/mL) | – | 0.098 µM (≈ 0.0353 µg/mL)
O=C(Nc1nc(-c2ccccn2)cs1)c1cccs1 | – | – | 1.6 µM (≈ 0.46 µg/mL) | – | –
O=C(Nc1nc(-c2ccccn2)cs1)c1ccccc1F | – | 0.39 µM (≈ 0.117 µg/mL) | 1.6 µM (≈ 0.479 µg/mL) | – | 1.6 µM (≈ 0.479 µg/mL)
CCCCCCCC(=O)Nc1nc(-c2ccccn2)cs1 | – | 6.3 µM (≈ 1.91 µg/mL) | 6.3 µM (≈ 1.91 µg/mL) | – | 0.78 µM (≈ 0.237 µg/mL)
COc1cccc(C(=O)Nc2nc(-c3ccccn3)cs2)c1 | 2.8 µM | – | 0.19 µM (≈ 0.0592 µg/mL) | 7 | 0.098 µM (≈ 0.0305 µg/mL)
Cc1ccc(Nc2nc(-c3ccccn3)cs2)c(C)c1 | – | 12.5 µM (≈ 3.52 µg/mL) | 12.5 µM (≈ 3.52 µg/mL) | – | 6.3 µM (≈ 1.77 µg/mL)
O=C(Nc1nc(-c2ccccn2)cs1)c1ccoc1 | – | 6.3 µM (≈ 1.71 µg/mL) | 3.1 µM (≈ 0.841 µg/mL) | – | –
Fc1cccc(Nc2nc(-c3ccccn3)cs2)c1 | – | 25 µM (≈ 6.78 µg/mL) | 25 µM (≈ 6.78 µg/mL) | – | > 12.5 µM
CC1CC1C(=O)Nc1nc(-c2ccccn2)cs1 (configuration not stated) | – | > 50 µM | 6.3 µM (≈ 1.63 µg/mL) | – | –
O=C(Nc1nc(-c2ccccn2)cs1)c1ccccc1Cl | 2 µM | 0.19 µM (≈ 0.06 µg/mL) | 0.39 µM (≈ 0.123 µg/mL) | 1 | –
